From ChEMBL document CHEMBL1144696, “Overcoming drug resistance to heme-targeted antimalarials by systematic side chain variation of 7-chloro-4-aminoquinolines” (J Med Chem, 2008)

Tests used:
[1] = system: Plasmodium falciparum; test: Antiplasmodial activity against chloroquine-resistant Plasmodium falciparum Dd2 after 72 hrs by SYBR green 1 assay; format: functional, organism-based; conditions: Dd2, 72 h
Procedure, shortened: (§1)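 P. falciparum growth inhibition measured by SYBR Green I intercalation. Each strain was tested separately. IC50 calculated from triplicate experiments. Values are averages of two separate determinations, each run in triplicate.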

[2] = system: Plasmodium falciparum; test: Selectivity for chloroquine-resistant Plasmodium falciparum Dd2 over chloroquine-sensitive Plasmodium falciparum HB3 as IC50 ratio by SYBR green assay; format: functional
Procedure, shortened: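 Selectivity index is IC50 for Dd2 divided by IC50 for HB3. Both IC50s come from the SYBR Green I assay, averaging two determinations each run in triplicate.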

[3] = system: Plasmodium falciparum; test: Antiplasmodial activity against chloroquine-sensitive Plasmodium falciparum GCO3 after 72 hrs by SYBR green 1 assay; format: functional, organism-based; conditions: GCO3, 72 h; procedure, shortened: as §1
[4] = system: Plasmodium falciparum; test: Antiplasmodial activity against chloroquine-resistant Plasmodium falciparum FCB after 72 hrs by SYBR green 1 assay; format: functional, organism-based; procedure, shortened: as §1
[5] = system: Plasmodium falciparum; test: Selectivity index for chloroquine-resistant Plasmodium falciparum FCB to chloroquine-sensitive Plasmodium falciparum GCO3 by SYBR green IC50 ratio; format: functional
[6] = system: Plasmodium falciparum; test: Antiplasmodial activity against chloroquine-sensitive Plasmodium falciparum HB3 after 72 hrs by SYBR green 1 assay; format: functional, organism-based; conditions: HB3, 72 h; procedure, shortened: as §1

**Q.** CC(C)NC1CCC(Nc2ccnc3cc(Cl)ccc23)CC1 (centres undefined) was tested. Which IC50 [1] did it give?
**A.** 75.7 nM

**Q.** And the “Ratio IC50” value [2]?
**A.** 2.42

**Q.** And the IC50 [3]?
**A.** 19.5 nM

**Q.** What about the IC50 [4] of the same compound?
**A.** 66 nM

**Q.** And the “Ratio IC50” value [5]?
**A.** 3.89

**Q.** And the IC50 [6]?
**A.** 31.3 nM

**Q.** With CC(C)N(CCCN(CCCN(C(C)C)C(C)C)c1ccnc2cc(Cl)ccc12)C(C)C as the compound, how does the IC50 [1] read?
**A.** 99.8 nM

**Q.** What about the “Ratio IC50” value [2] of the same compound?
**A.** 2.26

**Q.** And the IC50 [3]?
**A.** 42.4 nM

**Q.** What about the IC50 [4] of the same compound?
**A.** 104 nM

**Q.** What about the “Ratio IC50” value [5] of the same compound?
**A.** 2.45

**Q.** And the IC50 [6]?
**A.** 44.1 nM

**Q.** Which IC50 [1] does the source give for CCN(CC)CCCN(CC)CCNc1ccnc2cc(Cl)ccc12 here?
**A.** 31.2 nM

**Q.** What about the IC50 [3] of the same compound?
**A.** 37.7 nM

**Q.** What about the IC50 [4] of the same compound?
**A.** 52.7 nM

**Q.** And the IC50 [6]?
**A.** 27.3 nM

**Q.** How did the IC50 [1] turn out when CCN(CC)CCCNCCCCNc1ccnc2cc(Cl)ccc12 was run?
**A.** 170 nM

**Q.** What about the “Ratio IC50” value [2] of the same compound?
**A.** 2.34

**Q.** And the IC50 [3]?
**A.** 139 nM

**Q.** What about the IC50 [4] of the same compound?
**A.** 189 nM

**Q.** What about the “Ratio IC50” value [5] of the same compound?
**A.** 1.36

**Q.** And the IC50 [6]?
**A.** 72.5 nM

**Q.** How did the IC50 [1] turn out when CCN(CC)CCCNCCCCCCNc1ccnc2cc(Cl)ccc12 was run?
**A.** 269 nM

**Q.** And the “Ratio IC50” value [2]?
**A.** 3.25

**Q.** What about the IC50 [3] of the same compound?
**A.** 129 nM

**Q.** What about the IC50 [4] of the same compound?
**A.** 216 nM

**Q.** What about the “Ratio IC50” value [5] of the same compound?
**A.** 1.67

**Q.** What about the IC50 [6] of the same compound?
**A.** 82.8 nM

**Q.** CCN(CC)CCCNCCNc1ccnc2cc(Cl)ccc12 was tested. Which IC50 [1] did it give?
**A.** 129 nM

**Q.** What about the IC50 [3] of the same compound?
**A.** 118 nM

**Q.** What about the IC50 [4] of the same compound?
**A.** 146 nM

**Q.** What about the IC50 [6] of the same compound?
**A.** 29.2 nM

**Q.** What does the source list for CCN(CC)CCCNCCCNc1ccnc2cc(Cl)ccc12?
**A.** IC50 [1]: 56.3 nM; Ratio IC50 [2]: 2.06; IC50 [3]: 64.8 nM; IC50 [4]: 73.7 nM; Ratio IC50 [5]: 1.14; IC50 [6]: 27.3 nM

**Q.** Which results are given for CC(C)N(CCCCN(CCCCN(C(C)C)C(C)C)c1ccnc2cc(Cl)ccc12)C(C)C?
**A.** IC50 [1]: 2550 nM; Ratio IC50 [2]: 1.94; IC50 [3]: 1510 nM; IC50 [4]: 2220 nM; Ratio IC50 [5]: 1.47; IC50 [6]: 1310 nM

**Q.** Which IC50 [1] does the source give for CCN(CC)CCCCN(CCCCN(CC)CC)c1ccnc2cc(Cl)ccc12 here?
**A.** 882 nM

**Q.** What about the “Ratio IC50” value [2] of the same compound?
**A.** 1.23

**Q.** And the IC50 [3]?
**A.** 517 nM

**Q.** And the IC50 [4]?
**A.** 1060 nM

**Q.** And the “Ratio IC50” value [5]?
**A.** 2.05

**Q.** What about the IC50 [6] of the same compound?
**A.** 716 nM

**Q.** What does the source list for CCN(CC)CCCN(CC)CCCCCNc1ccnc2cc(Cl)ccc12?
**A.** IC50 [1]: 43.4 nM; Ratio IC50 [2]: 2.76; IC50 [3]: 55.2 nM; IC50 [4]: 66.8 nM; Ratio IC50 [5]: 1.21; IC50 [6]: 15.7 nM

**Q.** What does the source list for CCN(CC)CCCN(CC)CCCNc1ccnc2cc(Cl)ccc12?
**A.** IC50 [1]: 28.1 nM; Ratio IC50 [2]: 1.33; IC50 [3]: 27.6 nM; IC50 [4]: 49.1 nM; Ratio IC50 [5]: 1.78; IC50 [6]: 21.2 nM

**Q.** CCN(CC)C1CCCC(Nc2ccnc3cc(Cl)ccc23)C1 (centres undefined) was tested. Which IC50 [1] did it give?
**A.** 80 nM

**Q.** And the “Ratio IC50” value [2]?
**A.** 3.04

**Q.** What about the IC50 [3] of the same compound?
**A.** 40.6 nM

**Q.** And the IC50 [4]?
**A.** 113 nM

**Q.** What about the “Ratio IC50” value [5] of the same compound?
**A.** 2.78

**Q.** What about the IC50 [6] of the same compound?
**A.** 26.3 nM

**Q.** What does the source list for CCN(CC)CCCN(CC)CCCCNc1ccnc2cc(Cl)ccc12?
**A.** IC50 [1]: 84.6 nM; Ratio IC50 [2]: 3.52; IC50 [3]: 87.4 nM; IC50 [4]: 156 nM; Ratio IC50 [5]: 1.78; IC50 [6]: 24.1 nM

**Q.** What does the source list for CC(C)NC1CCCC(Nc2ccnc3cc(Cl)ccc23)C1 (centres undefined)?
**A.** IC50 [1]: 76.1 nM; Ratio IC50 [2]: 2.74; IC50 [3]: 26.1 nM; IC50 [4]: 110 nM; Ratio IC50 [5]: 4.21; IC50 [6]: 27.8 nM

**Q.** CCN(CC)CCCNCCCCCNc1ccnc2cc(Cl)ccc12 was tested. Which IC50 [1] did it give?
**A.** 103 nM

**Q.** What about the “Ratio IC50” value [2] of the same compound?
**A.** 2.25

**Q.** And the IC50 [3]?
**A.** 68.7 nM

**Q.** What about the IC50 [4] of the same compound?
**A.** 97.3 nM

**Q.** What about the “Ratio IC50” value [5] of the same compound?
**A.** 1.42

**Q.** And the IC50 [6]?
**A.** 46 nM

**Q.** How did the IC50 [1] turn out when CCN(CC)CCCN(CC)CCCCCCNc1ccnc2cc(Cl)ccc12 was run?
**A.** 274 nM

**Q.** And the “Ratio IC50” value [2]?
**A.** 4.36

**Q.** And the IC50 [3]?
**A.** 175 nM

**Q.** And the IC50 [4]?
**A.** 263 nM

**Q.** What about the “Ratio IC50” value [5] of the same compound?
**A.** 1.5

**Q.** What about the IC50 [6] of the same compound?
**A.** 62.9 nM

**Q.** Which results are given for CCN(CC)C1CCC(Nc2ccnc3cc(Cl)ccc23)CC1 (centres undefined)?
**A.** IC50 [1]: 51.8 nM; Ratio IC50 [2]: 2.03; IC50 [3]: 32 nM; IC50 [4]: 57.6 nM; Ratio IC50 [5]: 1.8; IC50 [6]: 25.5 nM

**Q.** What does the source list for CCN(CC)CCCN(CCCN(CC)CC)c1ccnc2cc(Cl)ccc12?
**A.** IC50 [1]: 128 nM; Ratio IC50 [2]: 0.68; IC50 [3]: 96.6 nM; IC50 [4]: 186 nM; Ratio IC50 [5]: 1.92; IC50 [6]: 187 nM
